Experimental data published in ChEMBL document CHEMBL1127561, “Novel spirosuccinimide aldose reductase inhibitors derived from isoquinoline-1,3-diones: 2-[(4-bromo-2-fluorophenyl)methyl]-6- fluorospiro[isoquinoline-4(1H),3'-pyrrolidine]-1,2',3,5'(2H)-tetrone and congeners. 1” (J Med Chem, 1994).

Legend:
[1] = system: Rattus norvegicus; assay: Percentage Inhibition of galactitol accumulation in the sciatic nerve of rats fed with the dose of 0.5 mg/kg/day; format: functional
Procedure, shortened: (§1)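 Male Sprague-Dawley rats (70-90 g), six per group, fed 20% galactose chow with compound in the diet for 4 days; glucose-fed controls. After a 3-h fast, lens or sciatic nerve galactitol was measured as nmol/mg wet weight. Percent inhibition vs galactose-fed controls, mean ± SEM; ANOVA with Dunnett's test.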

[2] = Log P value by using Octanol / pH 7.4 buffer; format: physicochemical
Procedure, shortened: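 Partition measured between octanol and pH 7.4 buffer.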

[3] = target: Aldo-keto reductase family 1 member B1 (Bos taurus, UniProt P16116); assay: In vitro inhibition of aldose reductase activity in a partially purified bovine lens preparation
[4] = system: Rattus norvegicus; assay: Percentage Inhibition of galactitol accumulation in the lens of rats fed with the dose of 1.1 mg/kg/day; format: functional; settings: Lens of camera-type eye; procedure, shortened: as §1
[5] = system: Rattus norvegicus; assay: Percentage Inhibition of galactitol accumulation in the sciatic nerve of rats fed with the dose of 1.1 mg/kg/day (values are mean of six animals); format: functional; procedure, shortened: as §1
[6] = system: Rattus norvegicus; assay: Percentage Inhibition of galactitol accumulation in the sciatic nerve of rats fed with the dose of 25.6 mg/kg/day; format: functional; procedure, shortened: as §1
[7] = system: Rattus norvegicus; assay: Percentage Inhibition of galactitol accumulation in the sciatic nerve of rats fed with the dose of 1.0 mg/kg/day; format: functional; procedure, shortened: as §1
[8] = system: Rattus norvegicus; assay: Percentage Inhibition of galactitol accumulation in the lens of rats fed with the dose of 3.0 mg/kg/day; format: functional; settings: Lens of camera-type eye; procedure, shortened: as §1
[9] = target: Aldo-keto reductase family 1 member B1 (Bos taurus) (UniProt P16116); assay: Inhibition of aldose reductase activity in a partially purified bovine lens preparation at 4*10e-8 M
Procedure, shortened: (§2)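 Partially purified bovine lens aldose reductase (ammonium sulfate fractionation). NADPH oxidation read at 340 nm, 37 °C, in 30 mM sodium phosphate pH 6.2, 0.2 M LiSO4, […], 1% DMSO. Enzyme was preincubated with inhibitor for 5 min, then the reaction was started with 5 mM DL-glyceraldehyde. Duplicates; IC50 from linear regression of log concentration vs percent inhibition.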

[10] = target: Aldo-keto reductase family 1 member B1 (Bos taurus) (UniProt P16116); assay: Inhibition of aldose reductase activity in a partially purified bovine lens preparation at 10e-7 M; procedure, shortened: as §2
[11] = system: Rattus norvegicus; assay: Percentage Inhibition of galactitol accumulation in the sciatic nerve of rats fed with the dose of 3.0 mg/kg/day (values are mean of six animals); format: functional; procedure, shortened: as §1
[12] = system: Rattus norvegicus; assay: Percentage Inhibition of galactitol accumulation in the lens of rats fed with the dose of 1.0 mg/kg/day; format: functional; settings: Lens of camera-type eye; procedure, shortened: as §1

O=C1CC2(C(=O)N1)C(=O)N(Cc1nc3cc(C(F)(F)F)ccc3s1)C(=O)c1ccccc12 (centres undefined)
inhibition in vivo at 0.5 mg/kg/day [1]: 49%
logD [2]: 3.17
IC50 [3]: 22 nM
inhibition in vivo at 1.1 mg/kg/day [4]: 22%
inhibition in vivo at 1.1 mg/kg/day [5]: 100%

COc1ccc2c(c1)C(=O)N(Cc1ccc(Br)cc1F)C(=O)C21CC(=O)NC1=O (centres undefined)
inhibition in vivo at 25.6 mg/kg/day [6]: 88%
IC50 [3]: 37 nM

CN1C(=O)c2ccccc2C2(CC(=O)NC2=O)C1=O (centres undefined)
inhibition in vivo at 1 mg/kg/day [7]: 37%
inhibition in vivo at 3 mg/kg/day [8]: 43%
logD [2]: 0.24
inhibition [9]: 38%
inhibition [10]: 63%
inhibition in vivo at 3 mg/kg/day [11]: 66%
inhibition in vivo at 1 mg/kg/day [12]: 15%
